Laboratory results: ChEMBL document CHEMBL3286131, “Design, synthesis and systematic evaluation of cytotoxic 3-heteroarylisoquinolinamines as topoisomerases inhibitors” (Eur J Med Chem, 2014)
Values joined by “and” are separate entries in the source; they are usually repeats but may differ in a detail not shown here. Identical values can stand only once.

Columns and labels:
[1] = Cytotoxicity against human MCF10A cells after 2 days; assay type: cell-based, MCF-10A
Outline: (§1)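 Cells seeded at 2-4 × 10^4 per well in medium with 10% FBS and incubated overnight at 37 °C, 5% CO2. Graded compound concentrations added on day 2. CCK-8 reagent added on day 4 for a further 4 h, absorbance read at 450 nm. IC50 from a four-parameter logistic fit; mean ± S.D. of three experiments run in triplicate.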

T47D = assay: Cytotoxicity against human T47D cells after 2 days; assay type: functional, cell-based; conditions: t47d; outline: as §1
DU-145 = assay: Cytotoxicity against human DU145 cells after 2 days; assay type: functional, cell-based; outline: as §1
[2] = Cytotoxicity against human HCT15 cells after 2 days; assay type: functional, cell-based, HCT-15; outline: as §1
HeLa [3] = assay: Cell cycle arrest in human HeLa cells assessed as accumulation at G0/G1 phase phase at 5 uM after 24 hrs using ethidium bromide staining by flow cytometry analysis relative to control; assay type: functional; conditions: in the assay text read “propidium iodide staining” for “ethidium bromide staining”
Outline: (§2)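 HeLa cells exposed to graded compound concentrations for 24 h, harvested by centrifugation, PBS-washed twice, fixed overnight on ice in 70% ethanol. Stained with 10 μg/mL propidium iodide plus 0.5 mg/mL RNase and 0.1% Triton X-100 in PBS, 30 min at 37 °C in the dark. Flow cytometry gates: sub-G0/G1, G0/G1, S, G2/M.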

HeLa [4] = assay: Cell cycle arrest in human HeLa cells assessed as accumulation at S phase phase at 5 uM after 24 hrs using ethidium bromide staining by flow cytometry analysis relative to control; assay type: functional; conditions: in the assay text read “propidium iodide staining” for “ethidium bromide staining”; outline: as §2
HeLa [5] = assay: Cell cycle arrest in human HeLa cells assessed as accumulation at G2/M phase phase at 5 uM after 24 hrs using ethidium bromide staining by flow cytometry analysis relative to control; assay type: functional; conditions: in the assay text read “propidium iodide staining” for “ethidium bromide staining”; outline: as §2
HeLa [6] = assay: Cell cycle arrest in human HeLa cells assessed as accumulation at sub-G0/G1 phase at 10 uM after 24 hrs using ethidium bromide staining by flow cytometry analysis relative to control; assay type: functional; conditions: in the assay text read “propidium iodide staining” for “ethidium bromide staining”; outline: as §2
HeLa [7] = assay: Cell cycle arrest in human HeLa cells assessed as accumulation at G0/G1 phase phase at 10 uM after 24 hrs using ethidium bromide staining by flow cytometry analysis relative to control; assay type: functional; conditions: in the assay text read “propidium iodide staining” for “ethidium bromide staining”; outline: as §2
HeLa [8] = assay: Cell cycle arrest in human HeLa cells assessed as accumulation at S phase phase at 10 uM after 24 hrs using ethidium bromide staining by flow cytometry analysis relative to control; assay type: functional; conditions: in the assay text read “propidium iodide staining” for “ethidium bromide staining”; outline: as §2
HeLa [9] = assay: Cell cycle arrest in human HeLa cells assessed as accumulation at G2/M phase phase at 10 uM after 24 hrs using ethidium bromide staining by flow cytometry analysis relative to control; assay type: functional; conditions: in the assay text read “propidium iodide staining” for “ethidium bromide staining”; outline: as §2
HeLa [10] = assay: Cell cycle arrest in human HeLa cells assessed as accumulation at sub-G0/G1 phase at 25 uM after 24 hrs using […] by flow cytometry analysis relative to control; assay type: functional; outline: as §2
HeLa [11] = assay: Cell cycle arrest in human HeLa cells assessed as accumulation at G0/G1 phase phase at 25 uM after 24 hrs using […] by flow cytometry analysis relative to control; assay type: functional; outline: as §2
HeLa [12] = assay: Cell cycle arrest in human HeLa cells assessed as accumulation at S phase phase at 25 uM after 24 hrs using […] by flow cytometry analysis relative to control; assay type: functional; outline: as §2
HeLa [13] = assay: Cell cycle arrest in human HeLa cells assessed as accumulation at G2/M phase phase at 25 uM after 24 hrs using […] by flow cytometry analysis relative to control; assay type: functional; outline: as §2
HeLa [14] = assay: Cell cycle arrest in human HeLa cells assessed as accumulation at sub-G0/G1 phase at 50 uM after 24 hrs using […] by flow cytometry analysis relative to control; assay type: functional; outline: as §2
HeLa [15] = assay: Cell cycle arrest in human HeLa cells assessed as accumulation at G0/G1 phase phase at 50 uM after 24 hrs using […] by flow cytometry analysis relative to control; assay type: functional; outline: as §2
HeLa [16] = assay: Cell cycle arrest in human HeLa cells assessed as accumulation at S phase phase at 50 uM after 24 hrs using […] by flow cytometry analysis relative to control; assay type: functional; outline: as §2
HeLa [17] = assay: Cell cycle arrest in human HeLa cells assessed as accumulation at G2/M phase phase at 50 uM after 24 hrs using […] by flow cytometry analysis relative to control; assay type: functional; outline: as §2
[18] = biological target: DNA topoisomerase 2-alpha (Homo sapiens) (UniProt P11388); assay: Inhibition of human DNA topoisomerase-2a-mediated relaxation of supercoiled DNA pBR322 at 100 uM after 4 hrs using ethidium bromide staining by agarose gel electrophoresis analysis
Outline: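 Supercoiled pBR322 (200 ng) incubated with human topo IIα (1 unit) ± compound for 30 min at 30 °C. Buffer: 10 mM Tris-HCl pH 7.9, 50 mM NaCl, 50 mM KCl, 5 mM MgCl2, 1 mM EDTA, 1 mM ATP, BSA. Stopped with EDTA. 1% agarose gel run at 25 V for 4 h in TAE, ethidium bromide stain, supercoiled DNA quantified by UV imaging.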

[19] = biological target: T1, DNA topoisomerase 1 (Homo sapiens) (UniProt P11387); assay: Inhibition of recombinant human DNA topoisomerase-1-mediated relaxation of supercoiled DNA pBR322 at 100 uM after 7 hrs using ethidium bromide staining by agarose gel electrophoresis analysis
T1 sequence (whole entry): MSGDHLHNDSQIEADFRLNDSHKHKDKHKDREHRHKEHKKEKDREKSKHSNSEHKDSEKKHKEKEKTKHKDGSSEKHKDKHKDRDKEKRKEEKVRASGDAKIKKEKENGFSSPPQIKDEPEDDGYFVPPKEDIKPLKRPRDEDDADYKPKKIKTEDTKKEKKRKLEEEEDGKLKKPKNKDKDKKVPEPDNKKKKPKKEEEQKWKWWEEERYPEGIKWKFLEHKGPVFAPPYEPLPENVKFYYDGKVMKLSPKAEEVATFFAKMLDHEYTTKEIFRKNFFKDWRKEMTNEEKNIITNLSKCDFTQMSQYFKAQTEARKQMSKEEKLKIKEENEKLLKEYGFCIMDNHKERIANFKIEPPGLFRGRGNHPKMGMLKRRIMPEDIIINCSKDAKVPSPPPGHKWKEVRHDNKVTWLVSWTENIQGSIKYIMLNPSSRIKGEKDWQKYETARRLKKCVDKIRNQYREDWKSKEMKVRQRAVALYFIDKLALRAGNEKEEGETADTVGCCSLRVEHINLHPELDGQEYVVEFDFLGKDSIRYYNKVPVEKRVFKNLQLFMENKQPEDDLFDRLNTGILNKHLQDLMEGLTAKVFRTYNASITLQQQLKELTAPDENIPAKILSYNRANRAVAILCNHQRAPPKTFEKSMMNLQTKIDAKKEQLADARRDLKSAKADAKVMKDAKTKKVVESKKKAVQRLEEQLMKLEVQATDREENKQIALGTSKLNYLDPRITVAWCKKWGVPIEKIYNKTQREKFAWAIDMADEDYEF
Outline: (§3)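 pBR322 (100 ng) incubated with recombinant human topo I (0.4 units) ± compound for 30 min at 37 °C. Buffer: 10 mM Tris-HCl pH 7.9, 150 mM NaCl, 0.1% BSA, 1 mM spermidine, 5% glycerol. Quenched with sarcosyl stop solution. 1% agarose gel run at 15 V for 7 h in TAE, ethidium bromide stain, supercoiled DNA quantified under UV.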

[20] = biological target: T1, DNA topoisomerase 1 (Homo sapiens); assay: Inhibition of recombinant human DNA topoisomerase-1-mediated relaxation of supercoiled DNA pBR322 at 20 uM after 7 hrs using ethidium bromide staining by agarose gel electrophoresis analysis; outline: as §3

Sequence of DNA topoisomerase 2-alpha (Homo sapiens) (P11388 whole entry): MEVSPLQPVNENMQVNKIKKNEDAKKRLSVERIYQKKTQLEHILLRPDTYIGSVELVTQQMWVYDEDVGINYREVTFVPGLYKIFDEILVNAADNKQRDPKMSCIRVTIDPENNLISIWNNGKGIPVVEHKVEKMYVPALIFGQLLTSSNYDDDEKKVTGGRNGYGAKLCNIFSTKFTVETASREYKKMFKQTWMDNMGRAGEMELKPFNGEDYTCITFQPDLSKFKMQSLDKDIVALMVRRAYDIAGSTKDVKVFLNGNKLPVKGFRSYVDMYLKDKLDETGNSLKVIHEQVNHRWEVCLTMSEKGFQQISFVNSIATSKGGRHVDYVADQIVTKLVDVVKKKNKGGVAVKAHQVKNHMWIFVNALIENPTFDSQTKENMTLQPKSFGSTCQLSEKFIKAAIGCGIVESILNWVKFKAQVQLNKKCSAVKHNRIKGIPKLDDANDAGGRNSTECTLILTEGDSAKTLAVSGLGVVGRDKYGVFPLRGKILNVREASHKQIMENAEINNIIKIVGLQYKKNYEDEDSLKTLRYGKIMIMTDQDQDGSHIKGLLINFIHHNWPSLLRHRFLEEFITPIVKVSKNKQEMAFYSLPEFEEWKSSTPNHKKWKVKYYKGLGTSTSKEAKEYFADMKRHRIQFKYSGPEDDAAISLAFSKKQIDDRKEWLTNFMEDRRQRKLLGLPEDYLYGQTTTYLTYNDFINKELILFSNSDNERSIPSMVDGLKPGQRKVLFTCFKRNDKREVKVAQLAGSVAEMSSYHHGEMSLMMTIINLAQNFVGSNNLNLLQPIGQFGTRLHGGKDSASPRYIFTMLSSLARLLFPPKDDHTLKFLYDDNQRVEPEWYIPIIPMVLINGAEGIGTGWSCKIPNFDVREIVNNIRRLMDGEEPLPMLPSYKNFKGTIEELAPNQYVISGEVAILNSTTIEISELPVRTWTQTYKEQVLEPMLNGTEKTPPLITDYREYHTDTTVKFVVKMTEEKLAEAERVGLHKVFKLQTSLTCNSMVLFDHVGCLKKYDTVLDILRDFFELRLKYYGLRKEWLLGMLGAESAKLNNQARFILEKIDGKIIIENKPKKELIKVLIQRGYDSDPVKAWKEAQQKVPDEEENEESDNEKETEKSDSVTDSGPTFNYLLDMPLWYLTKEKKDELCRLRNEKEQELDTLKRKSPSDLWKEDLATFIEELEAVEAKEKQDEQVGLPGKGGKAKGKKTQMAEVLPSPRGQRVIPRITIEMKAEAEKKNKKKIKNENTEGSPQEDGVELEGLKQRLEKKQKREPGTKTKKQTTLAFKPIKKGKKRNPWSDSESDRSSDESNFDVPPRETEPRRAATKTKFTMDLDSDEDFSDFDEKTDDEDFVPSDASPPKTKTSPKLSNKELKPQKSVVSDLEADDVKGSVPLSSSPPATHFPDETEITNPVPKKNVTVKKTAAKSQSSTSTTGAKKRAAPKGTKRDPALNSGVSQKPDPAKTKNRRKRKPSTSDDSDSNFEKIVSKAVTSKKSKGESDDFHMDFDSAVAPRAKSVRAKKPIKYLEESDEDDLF

CCN1CCN(c2nc(-c3cccs3)cc3ccccc23)CC1.Cl
IC50 ([1]; mcf-10a): 23.8 µM
IC50 (T47D): 8.08 µM
IC50 (DU-145; Homo sapiens, DU-145, 48 h): 46.6 µM
IC50 ([2]; hct-15): 9.29 µM
Activity (HeLa [3]): 68.51%
Activity (HeLa [4]): 9.99%
Activity (HeLa [5]): 15.9%
Activity (HeLa [6]): 2.59%
Activity (HeLa [7]): 57.14%
Activity (HeLa [8]): 12.88%
Activity (HeLa [9]): 20%
Activity (HeLa [10]): 2.67%
Activity (HeLa [11]): 54.43%
Activity (HeLa [12]): 18.42%
Activity (HeLa [13]): 15.75%
Activity (HeLa [14]): 54.68%
Activity (HeLa [15]): 31.74%
Activity (HeLa [16]): 6.9%
Activity (HeLa [17]): 3.46%

Nc1nc(-c2cccs2)cc2ccccc12
IC50 ([1]; Homo sapiens, MCF-10A, 48 h): > 50 µM
IC50 (T47D): 7.93 µM
IC50 (DU-145; Homo sapiens, DU-145, 48 h): > 50 µM
IC50 ([2]; hct-15): 1.2 µM
Activity (HeLa [3]): 44.93%
Activity (HeLa [4]): 9.04%
Activity (HeLa [5]): 28.48%
Activity (HeLa [6]): 17.43%
Activity (HeLa [7]): 21.33%
Activity (HeLa [8]): 8.2%
Activity (HeLa [9]): 41.79%
Activity (HeLa [10]): 18.03%
Activity (HeLa [11]): 11.6%
Activity (HeLa [12]): 11.29%
Activity (HeLa [13]): 47.68%
Activity (HeLa [14]): 13.66%
Activity (HeLa [15]): 5.04%
Activity (HeLa [16]): 9.56%
Activity (HeLa [17]): 59.85%

Cc1ccc2cc(-c3cccs3)nc(N3CCN(C)CC3)c2c1
inhibition [18]: 0%
inhibition [19]: 29.6% and 35.9%
inhibition [20]: 0%

CCN1CCN(c2nc(-c3cccs3)cc3ccccc23)CC1
IC50 ([1]; mcf-10a): 49 µM
IC50 (T47D): 17.4 µM
IC50 (DU-145; du-145): > 50 µM
IC50 ([2]; Homo sapiens, HCT-15, 48 h): 7.42 µM
Activity (HeLa [3]): 65.03%
Activity (HeLa [4]): 10.47%
Activity (HeLa [5]): 14.89%
Activity (HeLa [6]): 2.08%
Activity (HeLa [7]): 66.35%
Activity (HeLa [8]): 9.46%
Activity (HeLa [9]): 17.28%
Activity (HeLa [10]): 3.77%
Activity (HeLa [11]): 55.62%
Activity (HeLa [12]): 13.4%
Activity (HeLa [13]): 19.68%
Activity (HeLa [14]): 3.97%
Activity (HeLa [15]): 71.23%
Activity (HeLa [16]): 7.96%
Activity (HeLa [17]): 11.7%

c1csc(-c2cc3ccccc3c(N3CCNCC3)n2)c1
IC50 ([1]; mcf-10a): 44.1 µM
IC50 (T47D): 9.53 µM
IC50 (DU-145; du-145): 17.6 µM
IC50 ([2]; hct-15): 1.25 µM
Activity (HeLa [3]): 59.83%
Activity (HeLa [4]): 13.11%
Activity (HeLa [5]): 16.28%
Activity (HeLa [6]): 1.85%
Activity (HeLa [7]): 61.34%
Activity (HeLa [8]): 12.03%
Activity (HeLa [9]): 16.57%
Activity (HeLa [10]): 1.77%
Activity (HeLa [11]): 67.7%
Activity (HeLa [12]): 8.71%
Activity (HeLa [13]): 14.88%
Activity (HeLa [14]): 90.21%
Activity (HeLa [15]): 4.52%
Activity (HeLa [16]): 1.16%
Activity (HeLa [17]): 0.72%

CCN1CCN(c2nc(-c3cccs3)cc3cc(C)ccc23)CC1
IC50 ([1]; mcf-10a): 33.9 µM
IC50 (T47D): 8.45 µM
IC50 (DU-145; Homo sapiens, DU-145, 48 h): 17.2 µM
IC50 ([2]; Homo sapiens, HCT-15, 48 h): 2.41 µM
Activity (HeLa [3]): 65.61%
Activity (HeLa [4]): 9.77%
Activity (HeLa [5]): 17.4%
Activity (HeLa [6]): 2.63%
Activity (HeLa [7]): 58.48%
Activity (HeLa [8]): 13.41%
Activity (HeLa [9]): 18.01%
Activity (HeLa [10]): 3.17%
Activity (HeLa [11]): 63.92%
Activity (HeLa [12]): 13.57%
Activity (HeLa [13]): 13.75%
Activity (HeLa [14]): 96.49%
Activity (HeLa [15]): 2.37%
Activity (HeLa [16]): 0.47%
Activity (HeLa [17]): 0.22%

Cl.c1csc(-c2cc3ccccc3c(N3CCNCC3)n2)c1
IC50 ([1]; mcf-10a): 18.1 µM
IC50 (T47D): 4.51 µM
IC50 (DU-145; du-145): 8.25 µM
IC50 ([2]; hct-15): 5.45 µM
Activity (HeLa [3]): 60.31%
Activity (HeLa [4]): 12.7%
Activity (HeLa [5]): 16.24%
Activity (HeLa [6]): 3.57%
Activity (HeLa [7]): 67.99%
Activity (HeLa [8]): 7.13%
Activity (HeLa [9]): 15.05%
Activity (HeLa [10]): 85.1%
Activity (HeLa [11]): 7.25%
Activity (HeLa [12]): 1.85%
Activity (HeLa [13]): 1.23%
Activity (HeLa [14]): 99.58%
Activity (HeLa [15]): 0.18%
Activity (HeLa [16]): 0.04%
Activity (HeLa [17]): 0.02%
